Columns and labels:
Mus musculus [1] = assay: Antidiabetic activity in C57BKS db/db mouse assessed as blood glucose level at 15 mg/kg/day administered for 5 weeks followed by glucose challenge at 6 hrs starvation of post last dose measured at 120 mins by OGTT (reference value: 28.1 +/- 1.3 mmol/L); assay type: functional
Method in brief: (§1)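 C57BKS db/db mice received 5, 15 or 50 mg/kg/day for 5 weeks. Vehicle was 0.5% methylcellulose at 10 mL/kg/day. In week 5, mice were fasted 6 h and given an oral glucose load of 1.5 g/kg, then blood glucose was recorded over the glucose tolerance test. Data are mean ± SE, compared with Student's t-test.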

Mus musculus [2] = assay: Antidiabetic activity in C57BKS db/db mouse assessed as blood glucose level at 15 mg/kg/day administered for 5 weeks followed by glucose challenge at 6 hrs starvation of post last dose measured at 90 mins by OGTT (reference value: 27.2 +/- 1.3 mmol/L); assay type: functional; method in brief: as §1
Mus musculus [3] = assay: Antidiabetic activity in C57BKS db/db mouse assessed as blood glucose level at 15 mg/kg/day administered for 5 weeks followed by glucose challenge at 6 hrs starvation of post last dose measured at 60 mins by OGTT (reference value: 30.2 +/- 1.5 mmol/L); assay type: functional; method in brief: as §1
Mus musculus [4] = assay: Antidiabetic activity in C57BKS db/db mouse assessed as blood glucose level at 15 mg/kg/day administered for 5 weeks followed by glucose challenge at 6 hrs starvation of post last dose measured at 30 mins by OGTT (reference value: 46.6 +/- 2.2 mmol/L); assay type: functional; method in brief: as §1
Mus musculus [5] = assay: Antidiabetic activity in C57BKS db/db mouse assessed as blood glucose level at 15 mg/kg/day administered for 5 weeks followed by glucose challenge at 6 hrs starvation of post last dose measured immediately by OGTT (reference value: 25 +/- 1.2 mmol/L); assay type: functional; method in brief: as §1
Mus musculus [6] = assay: Antidiabetic activity in ICR mouse assessed as decrease in blood glucose AUC (0 to 120 mins) at 30 mg/kg administered for 30 mins prior to glucose challenge measured after 4 hrs by OGTT relative to vehicle-treated control; assay type: functional; design: scale not given: the % may be the effect or the level left
Method in brief: (§2)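 ICR mice were fasted 16 h and given one dose in 0.5% methylcellulose vehicle (10 mL/kg). An oral glucose load of 2.5 g/kg followed; methods state 30 min after dosing, the figure legend 4 h.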

CYP2C9 = CYP2C9 (Homo sapiens, UniProt P11712); assay: Inhibition of CYP2C9 (unknown origin) at 100 uM relative to control; assay type: ADME
CYP3A4 = CYP3A4 (Homo sapiens, UniProt P08684); assay: Inhibition of CYP3A4 (unknown origin) at 100 uM relative to control; assay type: ADME
[7] = biological target: Voltage-gated inwardly rectifying potassium channel KCNH2 (Homo sapiens, UniProt Q12809); assay: Inhibition of human ERG expressed in CHO-ZG cells after 20 mins by FluxOR thallium assay
[8] = Oral bioavailability in Sprague-Dawley rat at 50 mg/kg; assay type: ADME, organism-based; conditions: in vivo
Method in brief: (§3)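 Sprague-Dawley rats were dosed orally or intravenously, and blood was sampled after dosing. Plasma was separated by centrifugation and deproteinized with methanol containing an internal standard. The supernatant was diluted with methanol, centrifuged again and quantified by LC/MS/MS.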

[9] = Apparent clearance in Sprague-Dawley rat at 20 mg/kg, iv; assay type: ADME, organism-based; design: dose 20 mg/kg, route intravenous; conditions: in vivo, read-out: CL(app) (converted); method in brief: as §3
[10] = Half life in Sprague-Dawley rat at 20 mg/kg, iv; assay type: ADME, organism-based; design: dose 20 mg/kg, route intravenous; conditions: in vivo; method in brief: as §3
[11] = Half life in Sprague-Dawley rat at 50 mg/kg, po; assay type: ADME, organism-based; design: dose 50 mg/kg, route oral; conditions: in vivo; method in brief: as §3
[12] = Mean residence time in Sprague-Dawley rat at 20 mg/kg, iv; assay type: ADME, organism-based; design: dose 20 mg/kg, route intravenous; conditions: in vivo; method in brief: as §3
[13] = Mean residence time in Sprague-Dawley rat at 50 mg/kg, po; assay type: ADME, organism-based; design: dose 50 mg/kg, route oral; conditions: in vivo; method in brief: as §3
[14] = AUC (0 to infinity) in Sprague-Dawley rat at 20 mg/kg, iv; assay type: ADME, organism-based; design: time infinity, dose 20 mg/kg, route intravenous; conditions: plasma; method in brief: as §3
[15] = AUC (0 to infinity) in Sprague-Dawley rat at 50 mg/kg, po; assay type: ADME, organism-based; design: time infinity, dose 50 mg/kg, route oral; conditions: plasma; method in brief: as §3
[16] = AUC (0 to t) in Sprague-Dawley rat at 20 mg/kg, iv; assay type: ADME, organism-based; design: dose 20 mg/kg, route intravenous; conditions: plasma; method in brief: as §3
[17] = AUC (0 to t) in Sprague-Dawley rat at 50 mg/kg, po; assay type: ADME, organism-based; design: dose 50 mg/kg, route oral; conditions: plasma; method in brief: as §3
[18] = Cmax in Sprague-Dawley rat at 20 mg/kg, iv; assay type: ADME, organism-based; design: dose 20 mg/kg, route intravenous; conditions: in vivo; method in brief: as §3
[19] = Cmax in Sprague-Dawley rat at 50 mg/kg, po; assay type: ADME, organism-based; design: dose 50 mg/kg, route oral; conditions: in vivo; method in brief: as §3
[20] = Tmax in Sprague-Dawley rat at 20 mg/kg, iv; assay type: ADME, organism-based; design: dose 20 mg/kg, route intravenous; conditions: in vivo; method in brief: as §3
[21] = Tmax in Sprague-Dawley rat at 50 mg/kg, po; assay type: ADME, organism-based; design: dose 50 mg/kg, route oral; conditions: in vivo
Method in brief: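 Sprague-Dawley rats dosed orally (i.v. arm run in parallel). Blood collected after dosing and centrifuged to plasma. Plasma deproteinized with methanol containing an internal standard, centrifuged, and the supernatant diluted in methanol and recentrifuged. Drug levels in the supernatant quantified by LC/MS/MS, and Tmax taken from the plasma concentration-time profile.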

Mus musculus [22] = assay: Antidiabetic activity in C57BKS db/db mouse assessed as blood glucose level at 50 mg/kg/day administered for 5 weeks followed by glucose challenge at 6 hrs starvation of post last dose measured at 120 mins by OGTT (reference value: 28.1 +/- 1.3 mmol/L); assay type: functional; method in brief: as §1
Mus musculus [23] = assay: Antidiabetic activity in C57BKS db/db mouse assessed as blood glucose level at 50 mg/kg/day administered for 5 weeks followed by glucose challenge at 6 hrs starvation of post last dose measured at 90 mins by OGTT (reference value: 27.2 +/- 1.3 mmol/L); assay type: functional; method in brief: as §1
Mus musculus [24] = assay: Antidiabetic activity in C57BKS db/db mouse assessed as blood glucose level at 50 mg/kg/day administered for 5 weeks followed by glucose challenge at 6 hrs starvation of post last dose measured at 60 mins by OGTT (reference value: 30.2 +/- 1.5 mmol/L); assay type: functional; method in brief: as §1
Mus musculus [25] = assay: Antidiabetic activity in C57BKS db/db mouse assessed as blood glucose level at 50 mg/kg/day administered for 5 weeks followed by glucose challenge at 6 hrs starvation of post last dose measured at 30 mins by OGTT (reference value: 46.6 +/- 2.2 mmol/L); assay type: functional; method in brief: as §1
Mus musculus [26] = assay: Antidiabetic activity in C57BKS db/db mouse assessed as blood glucose level at 50 mg/kg/day administered for 5 weeks followed by glucose challenge at 6 hrs starvation of post last dose measured immediately by OGTT (reference value: 25 +/- 1.2 mmol/L); assay type: functional; method in brief: as §1
Mus musculus [27] = assay: Antidiabetic activity in C57BKS db/db mouse assessed as blood glucose level at 5 mg/kg/day administered for 5 weeks followed by glucose challenge at 6 hrs starvation of post last dose measured at 120 mins by OGTT (reference value: 28.1 +/- 1.3 mmol/L); assay type: functional; method in brief: as §1
Mus musculus [28] = assay: Antidiabetic activity in C57BKS db/db mouse assessed as blood glucose level at 5 mg/kg/day administered for 5 weeks followed by glucose challenge at 6 hrs starvation of post last dose measured at 90 mins by OGTT (reference value: 27.2 +/- 1.3 mmol/L); assay type: functional; method in brief: as §1
Mus musculus [29] = assay: Antidiabetic activity in C57BKS db/db mouse assessed as blood glucose level at 5 mg/kg/day administered for 5 weeks followed by glucose challenge at 6 hrs starvation of post last dose measured at 60 mins by OGTT (reference value: 30.2 +/- 1.5 mmol/L); assay type: functional; method in brief: as §1
Mus musculus [30] = assay: Antidiabetic activity in C57BKS db/db mouse assessed as blood glucose level at 5 mg/kg/day administered for 5 weeks followed by glucose challenge at 6 hrs starvation of post last dose measured at 30 mins by OGTT (reference value: 46.6 +/- 2.2 mmol/L); assay type: functional; method in brief: as §1
Mus musculus [31] = assay: Antidiabetic activity in C57BKS db/db mouse assessed as blood glucose level at 5 mg/kg/day administered for 5 weeks followed by glucose challenge at 6 hrs starvation of post last dose measured immediately by OGTT (reference value: 25 +/- 1.2 mmol/L); assay type: functional; method in brief: as §1
Mus musculus [32] = assay: Antidiabetic activity in ICR mouse assessed as decrease in blood glucose AUC (0 to 120 mins) administered for 30 mins prior to glucose challenge measured after 4 hrs by OGTT; assay type: functional, organism-based
Method in brief: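 ICR mice fasted 16 h, then given a single dose of 15 or 50 mg/kg; vehicle 0.5% methylcellulose (10 mL/kg), LAF237 30 mg/kg as positive control. Oral glucose 2.5 g/kg given 30 min after dosing (legend says 4 h). Blood glucose read at 0, 15, 30, 60, 90, 120 min for AUC0–120. Mean ± SE, n = 10; Student's t-test.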

Mus musculus [33] = assay: Antidiabetic activity in ICR mouse assessed as decrease in blood glucose AUC (0 to 120 mins) at 50 mg/kg administered for 30 mins prior to glucose challenge measured after 4 hrs by OGTT relative to vehicle-treated control; assay type: functional; design: scale not given: the % may be the effect or the level left; method in brief: as §2
Mus musculus [34] = assay: Antidiabetic activity in ICR mouse assessed as decrease in blood glucose AUC (0 to 120 mins) at 15 mg/kg administered for 30 mins prior to glucose challenge measured after 4 hrs by OGTT relative to vehicle-treated control; assay type: functional; design: scale not given: the % may be the effect or the level left; method in brief: as §2

Voltage-gated inwardly rectifying potassium channel KCNH2, sequence (Q12809 whole entry): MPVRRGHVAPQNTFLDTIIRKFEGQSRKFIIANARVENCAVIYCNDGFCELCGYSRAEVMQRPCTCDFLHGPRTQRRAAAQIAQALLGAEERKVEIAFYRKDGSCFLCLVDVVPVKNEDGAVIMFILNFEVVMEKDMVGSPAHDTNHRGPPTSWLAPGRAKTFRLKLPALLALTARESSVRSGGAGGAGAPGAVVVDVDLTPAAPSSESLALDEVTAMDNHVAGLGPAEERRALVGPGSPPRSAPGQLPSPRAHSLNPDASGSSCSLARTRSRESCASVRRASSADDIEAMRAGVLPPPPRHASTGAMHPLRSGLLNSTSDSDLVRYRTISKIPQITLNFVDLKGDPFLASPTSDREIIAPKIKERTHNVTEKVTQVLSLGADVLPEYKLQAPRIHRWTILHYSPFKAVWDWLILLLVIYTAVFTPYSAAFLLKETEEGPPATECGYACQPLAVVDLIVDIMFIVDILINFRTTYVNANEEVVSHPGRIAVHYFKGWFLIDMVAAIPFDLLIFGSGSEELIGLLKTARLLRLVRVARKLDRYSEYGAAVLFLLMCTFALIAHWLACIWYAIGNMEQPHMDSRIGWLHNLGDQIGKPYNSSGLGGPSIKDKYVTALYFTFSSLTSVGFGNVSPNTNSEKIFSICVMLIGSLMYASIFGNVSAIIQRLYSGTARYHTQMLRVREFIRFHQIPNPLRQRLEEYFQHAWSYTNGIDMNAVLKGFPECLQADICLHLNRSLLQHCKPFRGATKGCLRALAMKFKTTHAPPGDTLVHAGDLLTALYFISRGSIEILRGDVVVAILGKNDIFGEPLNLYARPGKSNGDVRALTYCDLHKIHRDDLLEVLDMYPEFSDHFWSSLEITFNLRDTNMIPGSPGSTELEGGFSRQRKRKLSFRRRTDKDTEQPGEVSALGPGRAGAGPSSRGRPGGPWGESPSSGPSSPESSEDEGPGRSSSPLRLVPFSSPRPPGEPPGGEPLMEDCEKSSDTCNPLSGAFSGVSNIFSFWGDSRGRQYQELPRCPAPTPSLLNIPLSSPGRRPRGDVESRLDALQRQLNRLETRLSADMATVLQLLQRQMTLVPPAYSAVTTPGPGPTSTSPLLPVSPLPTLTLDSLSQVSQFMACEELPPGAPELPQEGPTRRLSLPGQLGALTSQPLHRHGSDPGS
CYP2C9, sequence (P11712 whole entry): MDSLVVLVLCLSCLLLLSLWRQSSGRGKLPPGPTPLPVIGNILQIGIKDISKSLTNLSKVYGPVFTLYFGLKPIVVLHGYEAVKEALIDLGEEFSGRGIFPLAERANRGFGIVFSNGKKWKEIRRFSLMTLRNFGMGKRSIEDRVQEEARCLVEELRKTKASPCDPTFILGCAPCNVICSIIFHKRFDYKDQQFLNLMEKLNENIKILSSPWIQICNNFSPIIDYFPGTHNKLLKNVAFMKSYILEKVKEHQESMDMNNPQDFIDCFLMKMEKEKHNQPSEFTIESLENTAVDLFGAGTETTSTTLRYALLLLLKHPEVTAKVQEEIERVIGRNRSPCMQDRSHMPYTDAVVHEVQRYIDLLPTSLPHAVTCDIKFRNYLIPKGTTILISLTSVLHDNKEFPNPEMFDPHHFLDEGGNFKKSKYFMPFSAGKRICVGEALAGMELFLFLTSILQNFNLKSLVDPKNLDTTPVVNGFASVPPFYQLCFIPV
CYP3A4, sequence (P08684 whole entry): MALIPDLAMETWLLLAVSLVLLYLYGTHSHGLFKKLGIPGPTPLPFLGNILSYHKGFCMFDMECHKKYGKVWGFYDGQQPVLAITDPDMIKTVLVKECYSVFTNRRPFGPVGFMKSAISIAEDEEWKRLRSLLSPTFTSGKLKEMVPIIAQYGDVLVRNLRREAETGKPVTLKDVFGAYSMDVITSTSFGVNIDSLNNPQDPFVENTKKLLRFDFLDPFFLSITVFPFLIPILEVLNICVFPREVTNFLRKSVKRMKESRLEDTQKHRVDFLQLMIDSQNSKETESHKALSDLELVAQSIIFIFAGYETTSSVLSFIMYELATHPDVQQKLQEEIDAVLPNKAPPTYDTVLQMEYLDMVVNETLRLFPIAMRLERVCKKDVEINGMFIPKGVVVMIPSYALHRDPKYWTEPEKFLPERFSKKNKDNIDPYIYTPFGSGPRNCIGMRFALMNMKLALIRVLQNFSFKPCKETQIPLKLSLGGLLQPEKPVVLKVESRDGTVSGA

N#C[C@@H]1CCCN1C(=O)CNC12CC3CC(CC(O)(C3)C1)C2 [VILDAGLIPTIN]
Activity (Mus musculus [1]): 21.4 mmol/L | Activity (Mus musculus [2]): 20.7 mmol/L | Activity (Mus musculus [3]): 21 mmol/L | Activity (Mus musculus [4]): 31.3 mmol/L | Activity (Mus musculus [5]): 17.9 mmol/L | Activity (Mus musculus [6]): 19.9%

N#C[C@@H]1C[C@H](F)CN1C(=O)[C@@H](N)Cc1cscn1
inhibition at 100 µM (CYP2C9): 11.2% | inhibition at 100 µM (CYP3A4): 7.4% | IC50 [7]: 177 µM | bioavailability [8]: 37.8% | clearance [9]: 116 mL/min/kg | half-life [10]: 2.27 h | half-life [11]: 1.45 h | MRT [12]: 1.48 h | MRT [13]: 1.47 h | AUC(0-inf) [14]: 2900 ng·h/mL | AUC(0-inf) [15]: 2840 ng·h/mL | AUC(0-t) [16]: 2890 ng·h/mL | AUC(0-t) [17]: 2730 ng·h/mL | Cmax [18]: 2960 ng/mL | Cmax [19]: 2710 ng/mL | Tmax [20]: 0.3 h | Tmax [21]: 0.3 h | Activity (Mus musculus [22]): 20.4 mmol/L | Activity (Mus musculus [23]): 20.5 mmol/L | Activity (Mus musculus [24]): 19.9 mmol/L | Activity (Mus musculus [25]): 38 mmol/L | Activity (Mus musculus [26]): 18.1 mmol/L | Activity (Mus musculus [1]): 20.6 mmol/L | Activity (Mus musculus [2]): 20.8 mmol/L | Activity (Mus musculus [3]): 21.8 mmol/L | Activity (Mus musculus [4]): 41.3 mmol/L | Activity (Mus musculus [27]): 24.5 mmol/L | Activity (Mus musculus [5]): 18 mmol/L | Activity (Mus musculus [28]): 24.1 mmol/L | Activity (Mus musculus [29]): 27.5 mmol/L | Activity (Mus musculus [30]): 45.1 mmol/L | Activity (Mus musculus [31]): 21.5 mmol/L | Activity (Mus musculus [32]): Dose-dependent effect | Activity (Mus musculus [33]): 12.8% | Activity (Mus musculus [34]): 10.7%
